# Assay results reported in ChEMBL document CHEMBL1275402, “Virtual screening to identify novel antagonists for the G protein-coupled NK3 receptor” (J Med Chem, 2010).
# Target: T1, Neuromedin-K receptor (Homo sapiens) (UniProt P29371)
# T1 sequence (whole entry): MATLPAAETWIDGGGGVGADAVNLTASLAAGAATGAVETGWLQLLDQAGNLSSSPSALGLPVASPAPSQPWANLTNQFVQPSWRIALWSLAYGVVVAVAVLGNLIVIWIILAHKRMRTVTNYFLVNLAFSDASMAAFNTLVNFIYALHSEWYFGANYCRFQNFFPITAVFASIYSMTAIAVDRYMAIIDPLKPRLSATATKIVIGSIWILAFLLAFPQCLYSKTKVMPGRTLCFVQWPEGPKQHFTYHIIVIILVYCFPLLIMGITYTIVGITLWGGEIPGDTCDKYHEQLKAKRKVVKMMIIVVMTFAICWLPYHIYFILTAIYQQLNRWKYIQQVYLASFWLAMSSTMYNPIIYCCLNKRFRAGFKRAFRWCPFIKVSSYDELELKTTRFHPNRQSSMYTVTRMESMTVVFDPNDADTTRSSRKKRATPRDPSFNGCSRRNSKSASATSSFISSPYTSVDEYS
# Test: not given
# Settings: CHO
row,Ks,Compound
1,1 nM,CC(=O)N(C)C1(c2ccccc2)CCN(CCC[C@]2(c3ccc(Cl)c(Cl)c3)CCCN(C(=O)c3ccccc3)C2)CC1

# Target: T2, Neuromedin-K receptor (Homo sapiens, UniProt P29371)
# T2 sequence (P29371 whole entry): T1 sequence (whole entry)
# Test: biochemical
# Settings: not given
Ki,IC50,Compound
3.98 nM,,CCC(NC(=O)c1c(N)c(-c2cccc(F)c2)nc2ccccc12)c1ccccc1 (configuration not stated)
,5.2 nM,CCC(NC(=O)c1cc(-c2ccccc2)nc2ccccc12)c1ccccn1 (configuration not stated)
251 nM,33.5 nM,CC(NC(=O)c1cc(-c2ccccc2)nc2ccccc12)c1ccccc1 (configuration not stated)
398 nM,,O=C(NC(CCO)c1ccccc1)c1cc(-c2ccccc2)nc2ccccc12 (configuration not stated)
5.01 nM,,Nc1c(-c2ccccc2)nc2ccccc2c1C(=O)NC(c1ccccc1F)C1CC1 (configuration not stated)
25.1 nM,,CC(=O)C(NC(=O)c1cc(-c2ccccc2)nc2ccccc12)c1ccccc1 (configuration not stated)
6.31 nM,,Nc1c(-c2cccc(F)c2)nc2ccccc2c1C(=O)NC(c1cccc(F)c1)C1CC1 (configuration not stated)
79.4 nM,,CC(C)C(NC(=O)c1cc(-c2ccccc2)nc2ccccc12)c1ccccc1 (configuration not stated)
3160 nM,,O=C(NC(Cc1ccccc1)c1ccccc1)c1cc(-c2ccccc2)nc2ccccc12 (configuration not stated)
6.31 nM,,CCC(NC(=O)c1c(OC)c(-c2ccccc2)nc2ccccc12)c1ccccc1 (configuration not stated)
1000 nM,,NC(=O)C(NC(=O)c1cc(-c2ccccc2)nc2ccccc12)c1ccccc1 (configuration not stated)
501 nM,,O=C(NC(c1ccccc1)C(F)(F)F)c1cc(-c2ccccc2)nc2ccccc12 (configuration not stated)
50.1 nM,,CCCCCCc1c(-c2ccccc2)nc2ccccc2c1C(=O)NC(CC)c1ccccc1 (configuration not stated)
50.1 nM,,CCC(NC(=O)c1c(-c2ccccc2)c(-c2ccccc2)nc2ccccc12)c1ccccc1 (configuration not stated)
15.8 nM,,CCCCc1c(-c2ccccc2)nc2ccccc2c1C(=O)NC(CC)c1ccccc1 (configuration not stated)
7.94 nM,,CCC(NC(=O)c1c(N)c(-c2ccc(F)cc2)nc2ccccc12)c1ccccc1 (configuration not stated)
1000 nM,,COC(=O)CC(NC(=O)c1cc(-c2ccccc2)nc2ccccc12)c1ccccc1 (configuration not stated)
12.6 nM,,CCCc1c(-c2ccccc2)nc2ccccc2c1C(=O)NC(CC)c1ccccc1 (configuration not stated)
5010 nM,,CCCCCCCC(NC(=O)c1cc(-c2ccccc2)nc2ccccc12)c1ccccc1 (configuration not stated)
501 nM,,CN(C)C(=O)C(NC(=O)c1cc(-c2ccccc2)nc2ccccc12)c1ccccc1 (configuration not stated)
10 nM,,Nc1c(-c2cccc(F)c2)nc2ccccc2c1C(=O)NC(c1ccccc1)C1CC1 (configuration not stated)
50.1 nM,,CCCC(NC(=O)c1cc(-c2ccccc2)nc2ccccc12)c1ccccc1 (configuration not stated)
158 nM,,CCCCC(NC(=O)c1cc(-c2ccccc2)cc2ccccc12)c1ccccc1 (configuration not stated)
200 nM,,O=C(NC(CO)c1ccccc1)c1cc(-c2ccccc2)nc2ccccc12 (configuration not stated)
3.16 nM,,Nc1c(-c2ccccc2)nc2ccccc2c1C(=O)NC(c1cccc(F)c1)C1CC1 (configuration not stated)
501 nM,,CNC(=O)C(NC(=O)c1cc(-c2ccccc2)nc2ccccc12)c1ccccc1 (configuration not stated)

Compound,Ki,IC50
Nc1c(-c2ccccc2)nc2ccccc2c1C(=O)NC(c1ccccc1)C1CC1 (configuration not stated),5.01 nM,

# Target: T2, Neuromedin-K receptor
# Test: Antagonist activity against human NK3 receptor expressed in CHO cells assessed as inhibition of senktide-induced increase of intracellular calcium level after 10 mins by fluorescent plate-reader analysis relative to control
# Settings: not given
row,IC50,Compound
1,900 nM,CCC(NC(=O)c1cc(-c2ccccc2)nc2ccccc12)c1ccccn1 (configuration not stated)
2,2200 nM,CC(NC(=O)c1cc(-c2ccccc2)nc2ccccc12)c1ccccc1 (configuration not stated)

# Target: T2, Neuromedin-K receptor
# Test: Antagonist activity against human NK3 receptor expressed in HEK293 cells assessed as inhibition of MePhe7-NKB-induced increase of intracellular calcium level by fluorescent plate-reader analysis
# Assay type: functional, cell-based
# Settings: in the assay text read “CHO cells” for “HEK293 cells”
# Method in brief: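 Calcium responses to 50 nM MePhe7-NKB were measured across increasing antagonist concentrations, and IC50 was derived from the concentration-response curve.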
row,IC50,Compound
1,1400 nM,CCC(NC(=O)c1cc(-c2ccccc2)nc2ccccc12)c1ccccn1 (configuration not stated)
2,9900 nM,CC(NC(=O)c1cc(-c2ccccc2)nc2ccccc12)c1ccccc1 (configuration not stated)

# Target: T1, Neuromedin-K receptor (Homo sapiens)
# Test: Antagonist activity against human NK3 receptor expressed in CHO cells assessed as inhibition of senktide-induced increase of intracellular calcium level at 50 uM after 10 mins by fluorescent plate-reader analysis relative to control
# Assay type: functional, cell-based
# Settings: not given
# Method in brief: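 hNK3R-expressing CHO cells were preincubated 10 min with test compound at 50 μM. The calcium response to 200 nM senktide was then measured and expressed as percent inhibition versus the senktide response without antagonist.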
row,inhibition,Compound
1,82%,CCC(NC(=O)c1cc(-c2ccccc2)nc2ccccc12)c1ccccn1 (configuration not stated)
2,61%,CC(NC(=O)c1cc(-c2ccccc2)nc2ccccc12)c1ccccc1 (configuration not stated)
3,13%,O=C(NCc1ccc(Cl)cc1)c1cc(-c2ccc(Cl)cc2)nc2ccccc12
4,30%,O=C(NCc1ccccc1)c1cc(-c2ccccc2)nc2ccccc12
5,17%,O=C(NCc1ccccn1)c1cc(-c2ccccc2)nc2ccccc12
6,18%,Cc1ccc(-c2cc(C(=O)NC(C)c3ccccc3)c3ccccc3n2)c(C)c1 (configuration not stated)
7,7%,Cc1ccc(-c2cc(C(=O)NCc3ccc(F)cc3)c3ccccc3n2)cc1
8,6%,Cc1nc(-c2ccncc2)n2c1CN(C(=O)C1Cc3ccccc3O1)CC2 (configuration not stated)
9,17%,Cc1ccc(-c2cc(C(=O)NCCc3ccccc3)c3ccccc3n2)cc1
10,39%,COc1cccc(-c2nc3c(NCc4ccncc4)nccc3[nH]2)c1F
11,9%,Cc1ccc(CNC(=O)c2cc(-c3ccc(C)cc3C)nc3ccccc23)cc1
12,21%,Cc1ccc(CNC(=O)c2cc(-c3ccccc3)nc3ccccc23)cc1
13,6%,CCCN1N=C(C(=O)NC(C)c2ccccc2)C2CN(CC)CCC21 (configuration not stated)
14,54%,O=C(NCCc1ccccc1)c1cc(-c2ccccc2)nc2ccccc12
15,8%,CCOC(=O)c1nn(C)c2c1CN(C(=O)c1cc(-c3ccccc3)nc3ccccc13)CC2
16,14%,O=C(NCc1ccc(Cl)cc1)c1cc(-c2ccccc2Cl)nc2ccccc12
17,16%,COc1ccc(-c2cc(C(=O)NC(C)c3ccccn3)c3ccccc3n2)cc1OC (configuration not stated)

row,Compound,inhibition
1,Cc1cccc(-c2nc3c(NCc4ccccc4)nccc3[nH]2)c1,40%
2,c1ccc(CNc2nccc3[nH]c(-c4ccccc4)nc23)cc1,42%
